Reference: ChEMBL document CHEMBL1143913, “Pyrimidinone-peptoid hybrid molecules with distinct effects on molecular chaperone function and cell proliferation” (Bioorg Med Chem, 2008)

Legend:
Saccharomyces cerevisiae [1] = test: Inhibition of SV40 T antigen-stimulated Hsp70 ATPase in yeast assessed as ATP hydrolysis relative to control
Summary of the method: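 Yeast Ssa1p was pre-bound to ATP and run as a single-turnover assay with purified SV40 TAg (0.4 µM). Compound (300 µM) or DMSO was added at 60 s, and that time was set to zero. Runs were averaged over multiple experiments, kinetics were fitted, and the value is the fold change in TAg-stimulated ATP hydrolysis versus DMSO.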

SK-BR-3 = test: Antiproliferative activity against human SK-BR3 cells after 96 hrs by MTS assay; format: functional; settings: SK-BR-3, 96 h
Summary of the method: (§1)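 Cells were kept in exponential growth in DMEM with 10% FBS, 1% penicillin and 1% glutamine, seeded at 4,000 per well and grown 48 h, with a time-zero plate counted. They were then exposed for 72 h to DMSO (1 v/v) or a concentration range in quadruplicate. Cell number was read by MTS/N-methylphenazine methylsulfate absorbance at 490 minus 630 nm. GI50 is relative to DMSO over the 72 h or 96 h period, and values above 50 µM are given as >50.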

HT-29 = test: Antiproliferative activity against human HT29 cells after 96 hrs by MTS assay; format: functional; settings: HT-29, 96 h; summary of the method: as §1
MCF7 = test: Antiproliferative activity against human MCF7 cells after 96 hrs by MTS assay; format: functional; settings: MCF7, 96 h; summary of the method: as §1
Saccharomyces cerevisiae [2] = test: Inhibition of yeast Hsp70 ATPase assessed as ATP hydrolysis relative to control
Summary of the method: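 Purified yeast Hsp70 (Ssa1p) was pre-bound to ATP and run as a single-turnover assay, so that only the hydrolysis step is measured. Compound (300 µM) or DMSO was added at 0 s, and that time was set to zero. Results from multiple experiments were averaged, kinetics were fitted, and the value is the fold change in hydrolysis versus DMSO.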

[3] = Binding affinity to Hsp70
[4] = Binding affinity to Hsp90

## CCCCCCN(C(=O)CCCCCN1C(=O)NC(c2ccccc2)C(C(=O)OCc2ccccc2)=C1C)C(C(=O)NCCCC)c1ccc(OCC(=O)OC)c(C(=O)OC)c1 (stereo not drawn)
Saccharomyces cerevisiae [1]
  Fold change: -1.1
SK-BR-3
  GI50: 6.5 µM
HT-29
  GI50: 4.8 µM
MCF7
  GI50: 2.4 µM
Saccharomyces cerevisiae [2]
  Fold change: 1.1

## CCCCCCN(C(=O)CCCCCN1C(=O)NC(C2CC2)C(C(=O)OCc2ccccc2)=C1C)C(C(=O)NCCCC)c1ccc(OCC(=O)OC)c(C(=O)OC)c1 (stereo not drawn)
Saccharomyces cerevisiae [1]
  Fold change: -2.6
SK-BR-3
  GI50: 6.2 µM
HT-29
  GI50: 5.3 µM
MCF7
  GI50: 6.3 µM
Saccharomyces cerevisiae [2]
  Fold change: 1.2

## CCCCNC(=O)C(c1ccc(OCC(=O)OC)c(C(=O)OC)c1)N(CCOC)C(=O)CCCCCN1C(=O)NC(c2ccc(-c3ccccc3)cc2)C(C(=O)OCc2ccccc2)=C1C (stereo not drawn)
Saccharomyces cerevisiae [1]
  Fold change: -1.8
SK-BR-3
  GI50: 8.8 µM
HT-29
  GI50: 3.1 µM
MCF7
  GI50: 7.8 µM
Saccharomyces cerevisiae [2]
  Fold change: 1.5

## CCCCCCN(C(=O)CCCCCN1C(=O)NC(c2ccc(-c3ccccc3)cc2)C(C(=O)OCc2ccccc2)=C1C)C(C(=O)NCCCC)c1ccc(OCC(=O)OC)c(C(=O)OC)c1 (stereo not drawn)
Saccharomyces cerevisiae [1]
  Fold change: -2
SK-BR-3
  GI50: 27 µM
SK-BR-3; read-out: ED50 (the source's name)
  EC50: 8 µM
HT-29
  GI50: > 50 µM
MCF7
  GI50: 14.7 µM
Saccharomyces cerevisiae [2]
  Fold change: 1.7

## CC(C)(C)NC(=O)C(c1ccc(I)cc1)N(CCN1CCOCC1)C(=O)CCCNC(=O)c1ccccc1 (stereo not drawn)
Saccharomyces cerevisiae [1]
  Fold change: -2
SK-BR-3
  GI50: > 50 µM
HT-29
  GI50: > 50 µM
MCF7
  GI50: > 50 µM
Saccharomyces cerevisiae [2]
  Fold change: 1.1

## N=C(N)NCCCCCCC(=O)NC(O)C(=O)NCCCCNCCCN (stereo not drawn) [GUSPERIMUS]
[3]
  Kd: 4 µM
[4]
  Kd: 4 µM
